Data taken from ChEMBL document CHEMBL3734658, “Ring-truncated deguelin derivatives as potent Hypoxia Inducible Factor-1α (HIF-1α) inhibitors” (Eur J Med Chem, 2015).
Calls of active or inactive are those of the source. No cut-off for these calls is given here.

Assays:
[1] = target: Hypoxia-inducible factor 1-alpha (Homo sapiens) (UniProt Q16665); assay: Inhibition of HIF-1alpha in human H1299 cells at 100 nM after 72 hrs subsequently incubated for 12 hrs under hypoxic conditions by Western blot assay relative to control; type: cell-based; details: values are per cent of control
Procedure, shortened: (§1)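 H1299 non-small-cell lung carcinoma cells were left untreated or exposed to compound at 100 nM (or 10 nM for a follow-up subset) for 72 h. They were then held under hypoxia for 12 h, and HIF-1α protein was assessed by western blot.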

[2] = target: Hypoxia-inducible factor 1-alpha (Homo sapiens) (UniProt Q16665); assay: Inhibition of HIF-1alpha in human H1299 cells at 10 nM after 72 hrs subsequently incubated for 12 hrs under hypoxic conditions by Western blot assay relative to control; type: cell-based; details: values are per cent of control; procedure, shortened: as §1
[3] = Cytotoxicity against mouse HT22 cells assessed as cell viability at 0.1 to 10 uM; type: cell-based; details: ht-22, 10 µM
[4] = species on record: Homo sapiens; assay: Antiangiogenic activity in human RMVEC assessed as inhibition of VEGF-induced cell migration under hypoxic condition at 100 nM by transwell chamber system; type: functional
[5] = target: Hypoxia-inducible factor 1-alpha (Homo sapiens) (UniProt Q16665); assay: Inhibition of HIF-1alpha in human H1299 cells after 72 hrs subsequently incubated for 12 hrs under hypoxic conditions by Western blot assay relative to control; type: cell-based; procedure, shortened: as §1
[6] = Antitumor activity against human H1299 cells assessed as reduction in cell viability at 20 uM by MTT assay; type: functional; details: NCI-H1299
[7] = species on record: Homo sapiens; assay: Antiangiogenic activity in human RMVEC assessed as inhibition of VEGF-induced cell proliferation under hypoxic condition at 100 nM by [3H]thymidine incorporation assay; type: functional
[8] = tested on: NCI-H1299; assay: Antitumor activity against human H1299 cells assessed as reduction in cell viability by MTT assay; type: functional, cell-based

Chain of Hypoxia-inducible factor 1-alpha (Homo sapiens) (Q16665 whole entry, looked up): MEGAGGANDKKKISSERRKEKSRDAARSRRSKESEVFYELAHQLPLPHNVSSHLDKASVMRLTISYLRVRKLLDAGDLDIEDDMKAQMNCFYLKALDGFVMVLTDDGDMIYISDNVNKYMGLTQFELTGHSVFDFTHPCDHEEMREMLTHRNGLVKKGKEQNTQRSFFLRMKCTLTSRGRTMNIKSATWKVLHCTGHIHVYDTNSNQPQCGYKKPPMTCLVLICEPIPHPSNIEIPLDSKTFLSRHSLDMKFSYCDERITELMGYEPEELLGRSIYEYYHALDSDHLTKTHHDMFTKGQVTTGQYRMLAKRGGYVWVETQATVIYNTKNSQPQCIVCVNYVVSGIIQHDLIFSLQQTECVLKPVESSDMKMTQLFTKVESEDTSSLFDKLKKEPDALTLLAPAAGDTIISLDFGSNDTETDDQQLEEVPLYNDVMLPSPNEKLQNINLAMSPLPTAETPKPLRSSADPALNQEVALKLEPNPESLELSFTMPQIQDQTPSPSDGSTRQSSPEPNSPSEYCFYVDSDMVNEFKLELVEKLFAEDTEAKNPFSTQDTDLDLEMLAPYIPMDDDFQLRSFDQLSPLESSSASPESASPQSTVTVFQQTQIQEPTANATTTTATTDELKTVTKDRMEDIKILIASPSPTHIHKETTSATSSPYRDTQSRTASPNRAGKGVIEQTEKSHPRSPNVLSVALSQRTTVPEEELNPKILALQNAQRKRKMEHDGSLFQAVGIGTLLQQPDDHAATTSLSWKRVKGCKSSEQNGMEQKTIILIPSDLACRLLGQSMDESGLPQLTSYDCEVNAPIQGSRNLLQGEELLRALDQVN

| response, % of control [1] | Compound | further results |
| --- | --- | --- |
| 113% | COc1ccc(C(C)(C)C(OC(C)=O)c2ccc3c(c2OC)C=CC(C)(C)O3)nc1OC (stereo not given) |  |
| 64.1% | COc1ccc(C(C)C(OC(=O)N(C)C)c2ccc3c(c2OC)C=CC(C)(C)O3)c(F)c1OC (stereo not given) | response, % of control [2]: 93.6% |
| 78.6% | COc1ccc(C(C)C(=O)c2ccc3c(c2OC)C=CC(C)(C)O3)c(F)c1OC (stereo not given) |  |
| 68% | COc1ccc(C(C)(C)C(O)c2ccc3c(c2OC)C=CC(C)(C)O3)c(F)c1OC (stereo not given) |  |
| 64.8% | CO/N=C(/Cc1ccc(OC)c(OC)n1)c1ccc2c(c1OC)C=CC(C)(C)O2 | response, % of control [2]: 74% |
| 69.5% | COc1ccc(C(C)C(OC(=O)C2CCC2)c2ccc3c(c2OC)C=CC(C)(C)O3)c(F)c1OC (stereo not given) |  |
| 78.5% | COc1ccc(C/C(=N\O)c2ccc3c(c2OC)C=CC(C)(C)O3)nc1OC |  |
| 76.5% | CNC(=O)OC(c1ccc2c(c1OC)C=CC(C)(C)O2)C(C)c1ccc(OC)c(OC)c1F (stereo not given) |  |
| 79.2% | COc1ccc(C/C(=N/O)c2ccc3c(c2OC)C=CC(C)(C)O3)nc1OC |  |
| 114% | COc1ccc(CC(OC(C)=O)c2ccc3c(c2OC)C=CC(C)(C)O3)nc1OC (stereo not given) |  |
| 83.4% | COc1ccc(C(C)(C)C(OC(C)=O)c2ccc3c(c2OC)C=CC(C)(C)O3)c(F)c1OC (stereo not given) |  |
| 133% | COc1ccc(/C=C/c2ccc3c(c2OC)C=CC(C)(C)O3)nc1OC |  |
| 74.9% | COc1ccc(C(C)(C)C(=O)c2ccc3c(c2OC)C=CC(C)(C)O3)c(F)c1OC |  |
| 88.9% | COc1ccc(CC(OC(N)=O)c2ccc3c(c2OC)C=CC(C)(C)O3)c(F)c1OC (stereo not given) |  |
| 82.1% | COc1ccc([C@H](C)C(=O)c2ccc3c(c2OC)C=CC(C)(C)O3)cc1OC |  |
| 70.3% | COc1ccc(CC(OC(=O)C2CC2)c2ccc3c(c2OC)C=CC(C)(C)O3)c(F)c1OC (stereo not given) |  |
| 48.8% | COc1ccc(C(C)C(OC(N)=O)c2ccc3c(c2OC)C=CC(C)(C)O3)c(F)c1OC (stereo not given) | response, % of control [2]: 80.9% |
| 52.2% | COc1ccc([C@H](C)[C@@H](OC(C)=O)c2ccc3c(c2OC)C=CC(C)(C)O3)c(F)c1OC (relative stereo) | Activity [3]: Non-toxic; Activity [4]: Active; inhibition [5]: Dose-dependent effect; inhibition at 20 µM [6]: 50%; Activity [7]: Active; Activity [8]: Dose-dependent effect; response, % of control [2]: 63.2% |
| 69.2% | COc1ccc(C(C)(C)C(O)c2ccc3c(c2OC)C=CC(C)(C)O3)nc1OC (stereo not given) |  |
| 87.9% | CCC(c1ccc(OC)c(OC)c1F)C(OC(=O)C1CC1)c1ccc2c(c1OC)C=CC(C)(C)O2 (stereo not given) |  |
| 74.3% | COc1ccc(CC(O)c2ccc3c(c2OC)C=CC(C)(C)O3)c(F)c1OC (stereo not given) |  |
| 75% | COc1ccc(CC(OC(N)=O)c2ccc3c(c2OC)C=CC(C)(C)O3)nc1OC (stereo not given) |  |

| response, % of control [1] | Compound | further results |
| --- | --- | --- |
| 85.3% | COc1ccc(CC(=O)c2ccc3c(c2OC)C=CC(C)(C)O3)cc1OC |  |
| 89.3% | COc1ccc(C(C)C(=O)c2ccc3c(c2OC)C=CC(C)(C)O3)nc1OC (stereo not given) |  |
| 134% | COc1ccc(/C=C/c2ccc3c(c2OC)C=CC(C)(C)O3)c(F)c1OC |  |
| 108% | COc1ccc(C(C)(C)C(OC(N)=O)c2ccc3c(c2OC)C=CC(C)(C)O3)nc1OC (stereo not given) |  |
| 67.8% | COc1ccc(CC(=O)c2ccc3c(c2OC)C=CC(C)(C)O3)c(F)c1OC |  |
| 75.2% | COc1ccc(CC(O)c2ccc3c(c2OC)C=CC(C)(C)O3)nc1OC (stereo not given) |  |
| 77.6% | COc1ccc(CC(=O)c2ccc3c(c2OC)C=CC(C)(C)O3)nc1OC |  |
| 63.7% | CCC(=O)OC(c1ccc2c(c1OC)C=CC(C)(C)O2)C(C)c1ccc(OC)c(OC)c1F (stereo not given) |  |
| 77.3% | CCC(=O)OC(Cc1ccc(OC)c(OC)c1F)c1ccc2c(c1OC)C=CC(C)(C)O2 (stereo not given) |  |
| 79.4% | COc1ccc([C@H](C)[C@H](OC(C)=O)c2ccc3c(c2OC)C=CC(C)(C)O3)c(F)c1OC (relative stereo) |  |
| 88.2% | CCC(=O)OC(c1ccc2c(c1OC)C=CC(C)(C)O2)C(C)(C)c1ccc(OC)c(OC)c1F (stereo not given) |  |
| 99.9% | COc1ccc(C(C)(C)C(=O)c2ccc3c(c2OC)C=CC(C)(C)O3)nc1OC |  |
| 35% | COc1ccc(C(C)C(OC(=O)C2CC2)c2ccc3c(c2OC)C=CC(C)(C)O3)c(F)c1OC (stereo not given) | inhibition at 20 µM [6]: 50%; Activity [8]: Dose-dependent effect; response, % of control [2]: 81.6% |
| 75% | COc1ccc(C(C)C(O)c2ccc3c(c2OC)C=CC(C)(C)O3)c(F)c1OC (stereo not given) |  |
| 111% | COc1ccc(C(C)(C)C(OC(=O)C2CC2)c2ccc3c(c2OC)C=CC(C)(C)O3)c(F)c1OC (stereo not given) |  |
| 96.7% | COc1ccc(C(C)C(OC(C)=O)c2ccc3c(c2OC)C=CC(C)(C)O3)nc1OC (stereo not given) |  |
| 68.9% | COc1ccc([C@H](O)[C@@H](O)c2ccc3c(c2OC)C=CC(C)(C)O3)nc1OC (relative stereo) |  |
| 69.3% | COc1ccc(CC(OC(C)=O)c2ccc3c(c2OC)C=CC(C)(C)O3)c(F)c1OC (stereo not given) |  |
| 71.2% | COc1ccc(C(C)C(O)c2ccc3c(c2OC)C=CC(C)(C)O3)nc1OC (stereo not given) |  |
| 44.2% | COc1ccc([C@H](C)C(=O)c2ccc3c(c2OC)C=CC(C)(C)O3)nc1OC | response, % of control [2]: 88.4% |
| 68.1% | COc1ccc([C@H](O)[C@@H](O)c2ccc3c(c2OC)C=CC(C)(C)O3)c(F)c1OC (relative stereo) |  |

| Compound | response, % of control [1] | further results |
| --- | --- | --- |
| COc1cc2c(cc1OC)[C@@H]1C(=O)c3ccc4c(c3O[C@@H]1CO2)C=CC(C)(C)O4 [DEGUELIN] | 64% | Activity [3]: Toxic; response, % of control [2]: 94% |
